Experimental data collected from several papers.
Each line is one published result; the experiments were not run side by side.
Target: Serine/threonine-protein kinase LATS1 (LATS1, Homo sapiens, UniProt O95835)
Residues used in one study (O95835 1-1130): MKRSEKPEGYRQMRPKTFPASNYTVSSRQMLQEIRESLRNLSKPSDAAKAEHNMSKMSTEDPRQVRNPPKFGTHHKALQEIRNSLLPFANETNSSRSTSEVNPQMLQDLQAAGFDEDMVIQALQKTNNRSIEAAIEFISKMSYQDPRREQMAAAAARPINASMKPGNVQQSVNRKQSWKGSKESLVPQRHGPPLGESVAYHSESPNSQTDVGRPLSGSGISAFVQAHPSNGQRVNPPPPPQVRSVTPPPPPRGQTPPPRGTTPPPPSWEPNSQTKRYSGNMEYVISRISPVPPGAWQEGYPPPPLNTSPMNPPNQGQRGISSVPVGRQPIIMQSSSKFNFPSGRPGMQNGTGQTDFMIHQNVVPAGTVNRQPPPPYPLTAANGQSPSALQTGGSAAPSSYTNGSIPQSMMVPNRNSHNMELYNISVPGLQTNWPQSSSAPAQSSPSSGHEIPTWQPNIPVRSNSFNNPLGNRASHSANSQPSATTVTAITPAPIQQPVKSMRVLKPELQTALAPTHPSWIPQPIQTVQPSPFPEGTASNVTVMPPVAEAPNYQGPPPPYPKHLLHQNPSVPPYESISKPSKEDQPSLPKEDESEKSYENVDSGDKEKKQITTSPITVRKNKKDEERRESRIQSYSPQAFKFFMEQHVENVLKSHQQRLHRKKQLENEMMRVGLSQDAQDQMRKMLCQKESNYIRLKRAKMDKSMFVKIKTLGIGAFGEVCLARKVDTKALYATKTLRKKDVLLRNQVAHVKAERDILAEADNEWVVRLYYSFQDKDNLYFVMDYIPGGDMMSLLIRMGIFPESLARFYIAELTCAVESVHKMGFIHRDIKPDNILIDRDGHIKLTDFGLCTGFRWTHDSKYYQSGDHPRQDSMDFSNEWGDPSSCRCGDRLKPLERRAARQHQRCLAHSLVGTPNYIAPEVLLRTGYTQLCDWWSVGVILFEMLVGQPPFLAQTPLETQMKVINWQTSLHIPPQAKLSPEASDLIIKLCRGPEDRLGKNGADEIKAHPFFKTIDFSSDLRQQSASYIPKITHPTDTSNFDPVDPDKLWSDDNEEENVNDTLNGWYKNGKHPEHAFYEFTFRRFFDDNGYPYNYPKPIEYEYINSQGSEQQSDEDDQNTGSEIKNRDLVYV

| Compound | assay | conditions | remaining binding [%] |
| --- | --- | --- | --- |
| NS(=O)(=O)c1cc(NC(=O)Cc2ccccc2)ccc1Oc1cccc(Cl)c1 | cell-free assay, competition with immobilised ligand | 1 µM | 79 |
| COc1cnc(Nc2cccc(S(N)(=O)=O)c2)nc1N1CCN(c2ccccc2)CC1 | binding, competition with immobilised ligand | 1 µM | 100 |
| O=C(c1ccc(Nc2ncc(Cl)c(-c3cc4ccccc4s3)n2)cc1)N1CCC(N2CCCC2)CC1 | binding, competition with immobilised ligand | 1 µM | 60 |
| C[C@H]1CCN(c2nccc(-c3cnn4ncccc34)n2)C1 | binding | 1 µM | 100 |
| CNC(=O)[C@@H]1CC[C@@H](n2c(-c3ccc4cnccc4c3)nc3ccc(C(=O)NCc4cccc(C(N)=O)c4)cc32)C1 | binding, competition with immobilised ligand | 1 µM | 100 |
| Cc1nc(Cc2cccc(C(F)(F)F)c2)sc1-c1ccc(C(N)=O)nc1 | cell-free assay, competition with immobilised ligand | 1 µM | 100 |
| FC(F)(F)Oc1cccc(-c2cnc3ccc(-c4ccncc4)nn23)c1 | cell-free assay, competition with immobilised ligand | 5 µM | 100 |
| Cc1cnn2ncc(-c3ccnc(N(C)C)n3)c2c1 | binding | 1 µM | 48 |
| Cc1cc(NC(=O)c2cccc(S(F)(F)(F)(F)F)c2)cc(-n2ccn3nc(-c4cccnc4)cc23)c1 | cell-free assay, competition with immobilised ligand | 1 µM | 100 |
| COc1ncc2cc3ccccc3nc2c1C#N | cell-free assay, competition with immobilised ligand | 5 µM | 93 |
| O=C(NCCCN1CCOCC1)c1ccc(Nc2nccc(-c3cc4ccccc4s3)n2)cc1 | binding, competition with immobilised ligand | 1 µM | 100 |
| CN(C)c1nccc(-c2cnc3ncccn23)n1 | binding | 1 µM | 100 |
| Nc1ncc2c(n1)-c1c([nH]c3ccc(C#CC4CC4)cc13)CCCC2 | binding, competition with immobilised ligand | 1 µM | 92 |
| CN(CCCC(F)(F)F)c1nccc(-c2cnn3ncccc23)n1 | binding | 1 µM | 78 |
| CN(C)c1ncnc(-c2ccc3nc(Nc4cc(CN5CCN(C(=O)CC(F)(F)F)CC5)ccn4)[nH]c3c2)c1Cl | cell-free assay, competition with immobilised ligand | 1 µM | 95 |
| N[C@H]1CCN(c2nccc(-c3cnn4ncccc34)n2)C1 | binding | 1 µM | 100 |
| O=C(Nc1c[nH]nc1C(=O)NC1CCNCC1)c1cc(F)cc(F)c1 | binding, competition with immobilised ligand | 1 µM | 100 |
| CCCCN(CCCC)C(=O)CN1C[C@@H](c2cc(OC)c3c(c2)OCO3)[C@H](C(=O)O)[C@H]1CC(C)(C)CCC | cell-free assay, competition with immobilised ligand | 1 µM | 75.2 |
| c1cnn2ncc(-c3ccnc(N4CCC45COC5)n3)c2c1 | binding | 1 µM | 88 |
| CCOCCn1cc(C(=O)Nc2ccc(-n3nc(-c4cccnc4)cc3C(F)(F)F)cn2)ccc1=O | cell-free assay, competition with immobilised ligand | 1 µM | 69 |
| c1cncc(-c2cccc(Nc3nccc(NC4CCCCC4)n3)c2)c1 | binding, competition with immobilised ligand | 10 µM | 19 |
